H69AR growth 86K: proliferation blockers of H69AR lung cancer cells, primary screen, cell-based, human, 86K library; actives 6% (n = 85,000); H69AR lung tumor viability, ATP luminescence, 72 h; hits give low values; viability, % at 10 µM;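 active means viability at or below 40%; inactive means viability above 40%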;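 further: multidrug resistant small cell line overexpressing MRP-1 efflux transporter; 100% = mean luminescence of untreated control wells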
bCat KO growth: primary screen for growth suppressors in beta-catenin knockout HCT116 cells (colon tumor, human) | HCT116 beta-catenin knockout viability, CellTiter-Glo, 60 h; hits give low values | viability, % at 10 µM | actives 1.5% (n = 140,000);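 active means viability at or under a set limit, the compound median less 4 SD, cut at about 6% in these data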;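 further: 0% = Hyamine 1622 control at 20 µM and 100% = untreated cell control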
HUVEC inhibit: inhibitors of HUVEC proliferation, primary screen, cell-based, 384-well; CellTiter-Glo luminescence, 72 h; hits give low values; viability, % at 10 µM (by protocol); actives 1.1% (n = 86,000);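 active means viability at or below 30%; inactive means viability above 30%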;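 further: 100% = median luminescence of DMSO-only cell control wells on each plate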
Fibroblast inh: antiproliferative effect on LL 47 fibroblasts – human, LL 47 cells, CellTiter-Glo luminescence, primary screen; actives 1.1% (n = 85,000); AID 719, 2007; LL 47 human lung fibroblast viability, ATP luminescence; hits give low values; viability, % at 10 µM;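 active means viability at or below 50% in the single dose screen; inactive means viability above 50%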;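 further: compound exposure lasted 72 h before the ATP readout; 100% = median luminescence of untreated cell-only wells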
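Benchmarks: Cell-only wells, no compound | Test system: LL 47 human lung fibroblasts, passage 12 or lower | Input: 1,150 cells/well | Measured by: CellTiter-Glo luminescence measuring cellular ATP | Medium: IMEM, 15% FBS supplement | Schedule: Overnight attachment after seeding, then 72 h compound exposure at 37 °C | Doses: Compound addition at 0.1% DMSO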
HCT116 PTEN-null: growth suppression of PTEN-null HCT116, primary screen, cell-based, CellTiter-Glo | actives 1.2% (n = 140,000) | AID 827, 2007 | HCT116 PTEN-null viability, 60 h; hits give low values | viability, % at 10 µM;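 active means viability at or below a set limit, 4 SD under the median of all tested compounds, cut at about 3.7% in these data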;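 further: PTEN knockout HCT116 line with beta catenin targeted HCT116 as companion control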
Numbers without * were called inactive; nt = not tested or not shown. Many of the other results were omitted from the sample, so hits are more common in it than they were.

SMILES	H69AR growth 86K	bCat KO growth	HUVEC inhibit	Fibroblast inh	HCT116 PTEN-null
COc1ccc(OC)c(C(=O)CSc2nnc(-c3ccc(OC)c(OC)c3)o2)c1	84	86	67	30*	89
Nc1n[nH]c(N)c1N=Nc1ccc(Cl)cc1Cl	nt	68	nt	nt	57
Cc1ccc(S(=O)(=O)N2CCN(C(=O)CCC(=O)NCc3ccc(F)cc3)CC2)cc1	nt	93	nt	nt	92
Cc1ccccc1-c1nc(-c2ccc(NC(=O)c3ccc4c(c3)OCO4)cc2)no1	28*	12	39	20*	7
CC(=O)Nc1c(O)nc(SCc2ccccc2C#N)[nH]c1=O	nt	97	nt	nt	104
COc1ccccc1OCC(=O)N/N=C/C=C/c1ccc([N+](=O)[O-])o1	nt	3.2*	nt	nt	2.6*
Cc1ccccc1C(=O)NNC(=O)c1cc(N)cc([N+](=O)[O-])c1	nt	90	nt	nt	107
OCCCCNCc1ccc(OCc2ccc(Cl)cc2Cl)cc1	nt	1.8*	nt	nt	1.6*
Cn1c2ccccc2c2c(C(=O)N3CCN(c4ccccc4)CC3)cn(C3CCCC3)c(=O)c21	72	78	72	100	64
Cc1nnc(Sc2nc(Sc3nnc(C)s3)nc(N3CCN(C)CC3)n2)s1	0.6*	nt	69	6.1*	nt
c1ccc(CN2c3ccccc3-c3nc4ccccc4n3C2c2ccccn2)cc1 (configuration not stated)	32*	69	74	80	59
COc1ccc2nc(Nc3nc(CSc4nnnn4-c4ccccc4)cc(=O)[nH]3)nc(C)c2c1	1.7*	1.8*	3.0*	95	2.0*
O=C(Cc1ccccc1)NN1C(=O)C2C(C1=O)C1C=CC2C12CC2 (configuration not stated)	nt	97	nt	nt	95
CCOC(=O)c1ccc(NC(=O)Cn2ncc(Cl)c(Cl)c2=O)cc1	nt	1.7*	nt	nt	1.8*
CCn1cc(C(=O)NCc2ccc3c(c2)OCO3)c(=O)c2ccc(C)nc21	93	nt	91	109	nt
Cc1ccc(-c2nnn(CC(=O)N(Cc3cccs3)C(C(=O)NC3CCCC3)c3ccncc3)n2)cc1 (configuration not stated)	29*	74	76	64	68
COc1cc(C(=O)O/N=C2\CCCc3c2ccc(OC)c3[N+](=O)[O-])cc(OC)c1OC	17*	70	58	71	78
Cc1ccc(C)c(S(=O)(=O)N2CCC(c3nc4c(nnn4Cc4ccc(F)cc4)c(=O)[nH]3)CC2)c1	44	96	63	96	92
Cc1cc(N2CCCC2=O)cc(C)c1S(=O)(=O)NCCOc1ccc(C(C)(C)C)cc1	33*	22	79	96	25
Cc1c(C(=O)Nc2ccc(-c3nnc4n3CCCCC4)cc2)oc2ccc(Br)cc12	nt	46	nt	nt	31
Cc1oc(C(C)(C)C)cc1C(=O)Nc1cccc(C(=O)O)c1	86	102	90	100	105
CCCCNc1nc2ccccc2n1CC(=O)Nc1c(C)cccc1CC	nt	51	nt	nt	49
CCCC(=O)NC(c1ccco1)c1cc(Cl)c2cccnc2c1O (configuration not stated)	0.9*	6.0*	12*	3.1*	7
Cc1nn(-c2ccccc2)c(Oc2ccccc2)c1C=O	nt	73	nt	nt	87
COc1ccc(/C=N/N2C(=O)c3ccccc3C2=O)cc1	nt	101	nt	nt	97
SMILES	H69AR growth 86K	bCat KO growth	HUVEC inhibit	Fibroblast inh	HCT116 PTEN-null
O=C(c1ccc(F)cc1)C(CCCCCC(CN1CCOCC1)C(=O)c1ccc(F)cc1)CN1CCOCC1 (configuration not stated)	23*	43	56	89	36
CC(C)c1ccc(NC(=O)N(CCc2nc3ccccc3[nH]2)C2CCCC2)cc1	32*	54	44	81	61
CCOc1cc(N2CCOCC2)c(OCC)cc1NC(=O)COc1ncnc2ccc(Br)cc12	47	66	73	42*	69
Cc1nn(Cc2c(Cl)cccc2Cl)c(C)c1NC(=O)c1sc2ccccc2c1Cl	nt	91	nt	nt	87
COCCOC(=O)c1[nH]c2c(c1C)C(=O)CC(c1cc(OC)ccc1OC)C2 (configuration not stated)	nt	40	nt	nt	31
Cc1nc2cc(N3CCCCC3)c(NC(=O)c3ccncc3)cc2c(=O)n1Cc1ccc(Cl)cc1	nt	1.2*	nt	nt	1.1*
COc1ccc(N2C3=C(CC4=C2CC(C)(C)CC4=O)C(=O)CC(C)(C)C3)cc1	89	1.1*	10*	6.0*	1.1*
COc1ccccc1CNc1nc2ccccc2n1CCN1CCCCC1	36*	24	78	85	25
CCNc1nc(NCC)nc(SCCOC(=O)Nc2ccc(Cl)cc2Cl)n1	nt	87	nt	nt	86
CCOc1ccccc1NC(=O)Cn1c(=O)n(-c2ccccc2)c(=O)c2oc3ccccc3c21	nt	87	nt	nt	93
COc1ccc(C2C3=C(Nc4ncnn42)c2ccccc2CCC3)cc1 (configuration not stated)	86	93	96	97	82
CCN(CC)CCCN(C(=O)c1cccs1)c1nc(-c2ccc(OC)cc2)cs1	29*	30	15*	69	30
Brc1ccc(-c2csc(NNC3=NCCCCC3)n2)cc1	41	39	83	48*	39
CC(=O)Cc1nsc(NC(=O)c2ccc(-c3cccc(C(F)(F)F)c3)o2)n1	21*	48	66	100	45
COc1ccc(S(=O)(=O)Cc2ccccc2)cc1N	37*	91	91	95	93
C=CCn1c(SCC(=O)Nc2ccccc2C)nc2sc(C)c(C)c2c1=O	31*	84	83	93	99
Cc1occc1C(=O)NNC(=S)NCc1ccccc1	nt	101	nt	nt	93
COc1ccc(S(=O)(=O)N2CC(O)CC2C(=O)OCc2nc3sc(C)c(C)c3c(=O)[nH]2)cc1 (configuration not stated)	nt	90	nt	nt	89
O=C(Nc1ccc(Cl)cc1)c1cccs1	95	82	89	101	88
N/C(=N\OC(=O)Oc1ccccc1)c1cccc([N+](=O)[O-])c1	nt	98	nt	nt	97
Cc1ccc(NC(=O)COc2ccccc2CNC(C)(C)CC(C)(C)C)cc1	1.6*	1.4*	33	35*	1.8*
CCN(CC)CCN(C)C1CCC(c2ccccc2)CC1 (configuration not stated)	nt	69	nt	nt	74
O=C(CSCc1ccccc1)N/N=C/c1cc2c(cc1Br)OCO2	nt	74	nt	nt	78
CCCn1c(N2CCN(CC(=O)NCc3cccs3)CC2)nc2ccccc21	38*	93	102	99	83
O=C(NCCOC12CC3CC(CC(C3)C1)C2)c1cccc(Br)c1	nt	95	nt	nt	88
O=c1c2cc(Cl)ccc2[nH]c(=S)n1Cc1cccs1	nt	80	nt	nt	73

Source: PubChem BioAssay
